Measured values collected from several papers.
Compare with care: the assays were run in different laboratories.
Target: Inhibitor of nuclear factor kappa-B kinase subunit epsilon (IKBKE, Homo sapiens, UniProt Q14164)
Residues used in one study (Q14164 1-716): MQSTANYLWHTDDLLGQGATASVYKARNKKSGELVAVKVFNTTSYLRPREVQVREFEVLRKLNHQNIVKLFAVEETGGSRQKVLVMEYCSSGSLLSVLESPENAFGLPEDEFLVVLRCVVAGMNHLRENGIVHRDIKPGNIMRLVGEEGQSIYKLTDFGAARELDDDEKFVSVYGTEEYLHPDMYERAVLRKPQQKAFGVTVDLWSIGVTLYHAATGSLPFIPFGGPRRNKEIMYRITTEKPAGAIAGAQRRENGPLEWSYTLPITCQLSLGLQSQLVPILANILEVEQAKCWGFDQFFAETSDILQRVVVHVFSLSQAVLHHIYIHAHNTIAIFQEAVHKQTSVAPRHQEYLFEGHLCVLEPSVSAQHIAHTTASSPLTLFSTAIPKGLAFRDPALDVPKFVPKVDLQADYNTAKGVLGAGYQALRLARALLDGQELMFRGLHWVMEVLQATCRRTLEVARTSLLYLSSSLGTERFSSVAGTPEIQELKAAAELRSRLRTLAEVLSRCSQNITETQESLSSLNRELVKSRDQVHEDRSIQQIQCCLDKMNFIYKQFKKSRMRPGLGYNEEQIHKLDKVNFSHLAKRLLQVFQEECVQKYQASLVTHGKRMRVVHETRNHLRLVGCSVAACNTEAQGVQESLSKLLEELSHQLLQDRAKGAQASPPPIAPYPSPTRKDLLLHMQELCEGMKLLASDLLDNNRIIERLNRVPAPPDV

SMILES | test | conditions | quantity | result
Cc1ccc(NC(=O)c2ccc(C)c(C(F)(F)F)c2)cc1C#Cc1nn(C2CCC(O)CC2)c2ncnc(N)c12 (stereo not shown) | cell-free assay | 10 µM | remaining signal | 94%
N#CCCc1ccc2c(c1)-c1[nH]c3ccc([N+](=O)[O-])cc3c1CC(=O)N2 | cell-free assay | 0.5 µM | remaining signal | 89.2%
C[C@H](NC(=O)c1cnc2n1[C@](C)(Cc1ccc(C#N)cc1)C(=O)N2c1cc(Cl)c(F)c(Cl)c1)C(=O)NC1(c2ccccn2)CC1 | cell-free assay, competition with immobilised ligand | 1 µM | remaining binding | 89%
Cc1nn(CC(F)(F)F)cc1Nc1nccc(NCc2ccc(S(N)(=O)=O)cc2)n1 | enzyme activity, inhibitor, radiometric | 1 µM | remaining activity | 73%
C[C@H](c1cccc(C#N)c1)n1cc(Cl)cc(C(N)=O)c1=N | cell-free assay, competition with immobilised ligand | 1 µM | remaining binding | 82%
NS(=O)(=O)c1ccc(CNc2ccnc(Nc3cccc(NC(=O)N4CCCC4)c3)n2)cc1 | enzyme activity, inhibitor, radiometric | 1 µM | remaining activity | 79%
Cc1c[nH]c2nccc(Oc3c(F)cc(Nc4cc(Cl)nc(N)n4)cc3F)c12 | cell-free assay, competition with immobilised ligand | 0.1 µM | remaining binding | 93%
COc1cc(Nc2c(C#N)cnc3cc(OCCCN4CCN(C)CC4)c(OC)cc23)c(Cl)cc1Cl | cell-free assay | 0.5 µM | remaining signal | 75.4%
c1cc(CN2CCOCC2)cc(Nc2nccc(NCCc3cnc[nH]3)n2)c1 | enzyme activity, inhibitor, radiometric | 1 µM | remaining activity | 80%
COc1cc2c(N3CCN(C(=O)Nc4ccc(OC(C)C)cc4)CC3)ncnc2cc1OCCCN1CCCCC1 | cell-free assay | 0.5 µM | remaining signal | 96.2%
CC(C)CC(=O)N1CCc2nc(-c3ccc(Br)cc3)nc(N(C)Cc3ccccc3)c2C1 | cell-free assay, competition with immobilised ligand | 0.1 µM | remaining binding | 100%
CN1CCN(c2ccc3nc(-c4c(N)c5c(F)cccc5[nH]c4=O)[nH]c3c2)CC1 | enzyme activity, inhibitor | 0.5 µM | activity vs control | 42.9%
CN1CCc2cc(Nc3ncc(C4CC4)c(NCCCNC(=O)C4CCC4)n3)ccc2C1 | enzyme activity, inhibitor, radiometric | 1 µM | remaining activity | 4%
CCC(=O)N[C@H]1CC[C@@H](C(=O)N(C)c2ccc(-c3nc4ccccc4o3)cc2)C1 | cell-free assay, competition with immobilised ligand | 1 µM | remaining binding | 52%
Cc1cc(NC(=O)c2cccc3cc(-c4cccc5[nH]nc(N)c45)ccc23)ccc1F | enzyme activity, inhibitor | 0.1 µM | activity vs control | 111%
Cc1ccc(C(=O)NCc2ccsc2)cc1C#Cc1cn(C(C)C)c2ncnc(N)c12 | enzyme activity, inhibitor | 1 µM | activity vs control | 104%
NS(=O)(=O)c1ccc(CNc2nc(Nc3cccc(CN4CCOCC4)c3)ncc2C2CC2)cc1 | enzyme activity, inhibitor, radiometric | 1 µM | remaining activity | 43%
Nc1c(C(=O)NCc2ccc(C(=O)NCCCC3CCCCC3)cc2)cnn1-c1ccccc1 | cell-free assay, competition with immobilised ligand | 0.1 µM | remaining binding | 100%
CC/C(=N\NC(=O)NCc1cccc(O)c1)c1ccc(O)c(C)c1O | enzyme activity, inhibitor | 0.1 µM | inhibition | -0.4%
O=C(NCCCNc1ccnc(Nc2cccc(NC(=O)N3CCCC3)c2)n1)C1CCC1 | enzyme activity, inhibitor, radiometric | 1 µM | remaining activity | 33%
COc1cc(-c2cn(C3CCc4c(F)cccc4N(CC(F)(F)F)C3=O)nn2)ccc1-n1cnc(C)c1 (stereo not shown) | cell-free assay, competition with immobilised ligand | 1 µM | remaining binding | 100%
COc1cc2ncnc(Nc3ccc(Oc4ccccc4)cc3C)c2cc1OC | enzyme activity, inhibitor | 1 µM | inhibition | 5%
